Experimental data from publication PMC12808645 (Nature Communications, 2025).

Key:
Nan-Iav(∆697-C) = format: cell-based, Halyomorpha halys; conditions: 1 mM Ca2+, Δ C-ter (Iav∆(697-986))
Nan-IavW701A = assay: Whole-cell electrophysiology, Nan-IavW701A; format: cell-based, Halyomorpha halys; conditions: 1 mM Ca2+
Nan-IavY325A = format: binding, Halyomorpha halys
Drosophila Nan-Iav = conditions: cited from earlier work
stink bug Nan-Iav [1] = format: binding, Halyomorpha halys
stink bug Nan-Iav [2] = molecular target: stink bug Nan-Iav; parameters: species or system Halyomorpha halys; conditions: read-out: [3H]-AP binding Kd
Nan only, WT = assay: [3H]-AP binding to Nan-only membranes, WT; parameters: species or system Halyomorpha halys; conditions: read-out: [3H]-AP binding Kd
Method in brief: (§1)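 Nan expressed in HEK293S GnTI- suspension cells (1–1.5 M/mL) by 3% (v/v) baculovirus, ~1 day at 37 °C then 48 h at 25 °C. Membranes were made by sonication and spun at 300 × g 10 min then 50,000 × g 2 h. Saturation binding used 60–100 µg membranes with [3H]-AP in pH 7.4 HEPES binding buffer (CaCl2, MgCl2, 0.0025% Tween-20), 3 h at room temperature. Samples were filtered on 0.1% PEI-treated filters, washed thrice with ice-cold buffer, and counted by scintillation. Nonspecific binding was set with 500-fold excess unlabeled AP.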

Nan only, Y172A = assay: [3H]-AP binding to Nan-only membranes, Y172A; parameters: species or system Halyomorpha halys; conditions: NanY172A
Method in brief: as §1

Nan only, Y177A = assay: [3H]-AP binding to Nan-only membranes, Y177A; parameters: species or system Halyomorpha halys
Method in brief: as §1

SMILES: [Ca+2] [Ca^2+]
- % inhibition of inward current (Nan-Iav(∆697-C)): ~ 10%
- % inhibition of inward current (Nan-IavW701A): ~ 10%

SMILES: NC(=O)c1cccnc1 [NAM, nicotinamide]
- NAM binding (in words) (Nan-IavY325A): eliminated NAM binding
- EC50 (Drosophila Nan-Iav): 14000 nM

SMILES: CC1=NNC(=O)N(/N=C/c2cccnc2)C1 [PM, pymetrozine]
- binding mode versus [3H]-AP (stink bug Nan-Iav [1]): competitive binding

SMILES: C[C@]1(COC(=O)C2CC2)[C@@H]2C[C@H](O)[C@@]3(C)Oc4cc(-c5cccnc5)oc(=O)c4[C@H](O)[C@@H]3[C@@]2(C)CC[C@@H]1OC(=O)C1CC1 [[^3H]-AP]
- Kd (stink bug Nan-Iav [2]): 0.017 nM
- Kd (Nan only, WT): 0.089 nM
- higher [3H]-AP Kd compared to WT Nan (Nan only, Y172A): 7.5 fold
- [3H]-AP binding Kd (Nan only, Y177A): lacks measurable binding
